Consider 14 molecules from paper PMC4073661 (Journal of Natural Products, 2014).

Data set [1] relates to MCF-7S human breast carcinoma. The following applies: read-out: IC50, MCF-7S cell growth; cited from earlier work.
Data set [2] concerns KB human epidermoid carcinoma. The following applies: read-out: IC50, KB cell growth; cited from earlier work.
A further data set concerns caspase-3. The data set can be described thus: Caspase-3 activation by Western blot. The following applies: 24 h incubation; 1, 5 and 10 μM; cleaved caspase-3 Western blot. It is filed as cell-based, human. For orientation: In western blotting, separated proteins are transferred to a membrane and probed.
Data set [3] relates to HT-29 human colon cancer cells. The data set can be described thus: Cytotoxicity against HT-29 cells. It is filed as cell-based. Put shortly:
(§1)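 Cell growth-inhibition screen with paclitaxel as positive control. Each measurement was run in triplicate, and each value is representative of two independent experiments. IC50 was calculated by nonlinear regression.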

The subject of data set [4] is HT-29 human colon cancer cell. The following applies: 8-day treatment; cited from earlier work.
Data set [5] concerns several human cancer cell lines. The following applies: cited from earlier work.
The next data set deals with KB cells. The following applies: cited from earlier work.
Data set [6] deals with a broad spectrum of normal and tumor cell lines. The following applies: cited from earlier work.
In data set [7] the test system is SKW-3 chronic lymphoid leukemia cells. The following applies: cited from earlier work.
Data set [8] concerns P-388 murine lymphocytic leukemia cells. The following applies: cited from earlier work.
Another data set deals with topoisomerase. The following applies: cited from earlier work.
The subject of data set [9] is CCD-112CoN normal human colon cells. In words: Cytotoxicity against CCD-112CoN cells. It is filed as cell-based. Put shortly:
as §1

The conditions of data set [10]: cited from earlier work.
For another data set, the target named is topo IIα (Homo sapiens, UniProt P11388). The data set can be described thus: Topoisomerase II assay. It is filed as biochemical. The following applies: 100 μM.
Chain of topo IIα (P11388 whole entry): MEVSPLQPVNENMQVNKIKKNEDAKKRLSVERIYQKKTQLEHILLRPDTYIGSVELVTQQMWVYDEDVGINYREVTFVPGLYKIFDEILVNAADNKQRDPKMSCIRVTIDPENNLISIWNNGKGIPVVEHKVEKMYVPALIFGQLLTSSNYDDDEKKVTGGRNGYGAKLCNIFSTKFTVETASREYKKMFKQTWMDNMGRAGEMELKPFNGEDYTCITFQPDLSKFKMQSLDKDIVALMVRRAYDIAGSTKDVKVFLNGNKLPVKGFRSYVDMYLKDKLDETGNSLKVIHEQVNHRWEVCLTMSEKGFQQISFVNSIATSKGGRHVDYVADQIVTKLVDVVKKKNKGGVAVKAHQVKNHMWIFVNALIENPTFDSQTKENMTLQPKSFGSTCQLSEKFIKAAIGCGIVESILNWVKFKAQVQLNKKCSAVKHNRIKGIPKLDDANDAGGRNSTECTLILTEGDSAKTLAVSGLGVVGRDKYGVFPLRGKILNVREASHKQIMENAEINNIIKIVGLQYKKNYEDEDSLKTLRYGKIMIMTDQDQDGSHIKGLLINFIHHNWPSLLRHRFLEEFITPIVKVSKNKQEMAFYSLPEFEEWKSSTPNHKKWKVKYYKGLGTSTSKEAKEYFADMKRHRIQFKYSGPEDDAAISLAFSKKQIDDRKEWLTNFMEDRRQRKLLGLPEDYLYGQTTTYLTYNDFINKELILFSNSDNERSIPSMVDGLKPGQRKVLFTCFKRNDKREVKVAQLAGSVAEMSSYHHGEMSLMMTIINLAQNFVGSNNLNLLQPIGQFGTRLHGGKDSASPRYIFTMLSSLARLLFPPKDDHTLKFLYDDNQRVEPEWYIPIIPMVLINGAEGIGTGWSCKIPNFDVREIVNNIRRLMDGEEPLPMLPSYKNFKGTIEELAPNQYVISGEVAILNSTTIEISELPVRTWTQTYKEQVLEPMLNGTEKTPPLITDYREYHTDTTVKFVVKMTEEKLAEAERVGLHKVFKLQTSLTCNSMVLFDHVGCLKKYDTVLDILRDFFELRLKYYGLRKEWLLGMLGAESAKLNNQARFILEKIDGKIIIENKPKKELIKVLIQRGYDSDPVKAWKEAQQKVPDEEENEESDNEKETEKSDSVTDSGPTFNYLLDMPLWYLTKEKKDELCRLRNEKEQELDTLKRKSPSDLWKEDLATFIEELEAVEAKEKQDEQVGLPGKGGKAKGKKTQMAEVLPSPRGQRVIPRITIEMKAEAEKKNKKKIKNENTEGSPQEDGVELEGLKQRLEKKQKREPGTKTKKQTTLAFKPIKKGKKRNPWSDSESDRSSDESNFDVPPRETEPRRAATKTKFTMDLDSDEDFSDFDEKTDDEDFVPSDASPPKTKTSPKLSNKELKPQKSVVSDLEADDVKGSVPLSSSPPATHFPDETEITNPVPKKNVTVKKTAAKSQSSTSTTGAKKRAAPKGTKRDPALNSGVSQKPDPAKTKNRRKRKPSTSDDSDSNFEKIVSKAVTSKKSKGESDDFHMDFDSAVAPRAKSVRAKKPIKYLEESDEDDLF
In data set [11] the test system is HT-29 cells implanted in immunodeficient NCr nu/nu mice. In words: In vivo hollow fiber assay. Put shortly: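 Eight- to nine-week-old mice carrying HT-29 cells in hollow fibers received ip doses once daily on days 3–6 after implantation. Vehicle was diluted with water to 13% DMSO and 25% Cremophor; paclitaxel 5 mg/kg was the positive control. Body weight was recorded daily. Fibers were retrieved on day 7 for modified MTT. Net growth (day 7 − day 0 absorbance) was expressed relative to vehicle; n = 6 control, 3 per treatment.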

By IC50 is commonly meant the concentration at which inhibition is half-maximal.

Values after ≈ are worked out from the molar mass of the structure shown. “Also recorded” adds a separate entry of the source.

Turning to `COc1cc2c(O[C@@H]3O[C@H](C)[C@@H](O)[C@H](O)[C@H]3O)c3c(c(-c4ccc5c(c4)OCO5)c2cc1OC)C(=O)OC3` [Patentiflorin A], the figures for the concentration for half-maximal inhibition (IC50) in [1] and in data set [2] were 3 nM and 4 nM, respectively.

Turning to `COc1cc([C@@H]2c3cc4c(cc3[C@@H](O[C@@H]3O[C@@H]5CO[C@@H](C)O[C@H]5[C@H](O)[C@H]3O)[C@H]3COC(=O)[C@H]23)OCO4)cc(OC)c1O` [etoposide], the “caspase-3 activation in HT-29 cells” value with caspase-3 is reported as “did not induce caspase-3 activation”. In data set [3], the “cytotoxicity against HT-29 human colon cancer cells (in words)” value is “inactive”. Further, the “HT-29 cell apoptosis induction” value in data set [4] is reported as “induced HT-29 human colon cancer cell apoptosis”.

As for `COc1cc2c(OC)c3c(c(-c4ccc5c(c4)OCO5)c2cc1OC)C(=O)OC3` [justicidin A], in data set [5], the “IC50 toward several human cancer cell lines” value was 0.002 to 0.007 µg/mL and the “cytotoxicity (in words)” value is “highly cytotoxic”.

With `COc1cc2c(OC3OCC(OC)C(OC)C3O)c3c(c(-c4ccc5c(c4)OCO5)c2cc1OC)C(=O)OC3` (centres unmarked) [Cleistanthin A], in the data set with KB cells, the “GI50 toward KB cells” value is 5.6 nM.

For `COc1cc2c(O[C@@H]3O[C@H](CO)[C@@H](O)[C@H](O)[C@H]3O)c3c(c(-c4ccc5c(c4)OCO5)c2cc1OC)C(=O)OC3` [cleistanthin B], the “selectivity of cytotoxicity, tumor versus normal cell lines (in words)” value in data set [6] is reported as “showed cytotoxicity toward human tumor cells selectively”.

Regarding `COc1cc2cc3c(c(-c4ccc5c(c4)OCO5)c2cc1OC)C(=O)CO3` [Justicidin B], the “cytotoxicity toward SKW-3 cells (in words)” value in data set [7] is recorded as “cytotoxic”.

`COc1cc2c(O[C@@H]3OC[C@H](O)[C@H](O)[C@H]3O)c3c(c(-c4ccc5c(c4)OCO5)c2cc1OC)C(=O)OC3` [Acutissimalignan A]: in [8], the “IC50 toward P-388 cells” value is 0.02 µg/mL (≈ 0.039 µM).

As to `COc1ccc(-c2c3c(c(OC)c4cc5c(cc24)OCO5)COC3=O)cc1OC` [chinensinaphthol methyl ether], the “cytotoxicity (in words)” value in data set [5] is given as “did not show such activity”.

As to `COc1cc2c(-c3ccc4c(c3)OCO4)c3c(cc2cc1O)COC3=O` [daurinol], in the data set with topoisomerase, the “formation of open circular and linear DNA from topoisomerase-DNA cleavable intermediate” value was “did not induce the formation of open circular and linear DNA”.

In the case of `COc1cc2c(O[C@@H]3O[C@H](CO)[C@@H](O)[C@H](O)[C@H]3O)c3c(c(-c4ccc5c(c4)OCO5)c2cc1OC)C(=O)OC3` [Compound 5, cleistanthin B], in data set [3], the “cytotoxicity against HT-29 human colon cancer cells (in words)” value is “inactive”.

With `COc1cc2c(O[C@@H]3OC[C@H](O)[C@H](O)[C@H]3O)c3c(c(-c4ccc5c(c4)OCO5)c2cc1OC)C(=O)OC3` [Compound 4, phyllanthusmin C], the “cytotoxicity toward CCD-112CoN human normal colon cells (in words)” value in data set [9] was “noncytotoxic”.

Take `CC(=O)O[C@H]1C(=O)[C@@]2(C)[C@H]([C@H](OC(=O)c3ccccc3)[C@]3(O)C[C@H](OC(=O)[C@H](O)[C@@H](NC(=O)c4ccccc4)c4ccccc4)C(C)=C1C3(C)C)[C@]1(OC(C)=O)CO[C@@H]1C[C@@H]2O` [paclitaxel]: the IC50 in data set [3] (Homo sapiens, HT-29, read-out: IC50 values toward the HT-29 cells) was found to be 1 nM.

Consider Cleistanthoside A tetraacetate, for which the “IG50 values, cytotoxicity” value in data set [10] is “in the nanomolar range”.

As for `COc1cc2c(O[C@@H]3OC[C@H](OC(C)=O)[C@H](OC(C)=O)[C@H]3O)c3c(c(-c4ccc5c(c4)OCO5)c2cc1OC)C(=O)OC3` [Compound 1, 7-O-[(3,4-di-O-acetyl)-α-L-arabinopyranosyl]-4,5-dimethoxy-3′,4′-methylenedioxy-2,7′-cycloligna-7,7′-dieno-9,9′-lactone], the “topo IIα inhibition (in words)” value at topo IIα was “did not inhibit DNA topoisomerase IIα activity”. Besides, the “cytotoxicity toward CCD-112CoN human normal colon cells (in words)” value in data set [9] is given as “noncytotoxic”. Further, in the data set on caspase-3, the “caspase-3 activation in HT-29 cells” value is “induced activation of caspase-3”. In addition, the “toxicity in treated mice” value in [11] (5.0-20.0 mg/kg ip once daily for 4 days, NCr nu/nu mice) is “No gross toxicity was observed; also recorded: no signs of toxicity”. Besides, the “relative HT-29 cell growth in hollow fibers” value in data set [11] (10.0, 15.0 or 20.0 mg/kg ip once daily for 4 days, compared with 5 mg/kg ip, NCr nu/nu mice) is “statistically significantly different”. For the same molecule, the “activity in in vivo hollow fiber assay” value in [11] (HT-29 cells implanted in NCr nu/nu mice) is recorded as “showed activity”.
